Results from ChEMBL document CHEMBL5705890, “Antitumor activity of an allosteric inhibitor of centromere-associated protein-E” (Proc Natl Acad Sci U S A, 2010).

Key:
SH-4 = experiment: Anticancer activity against human SH-4 cells assessed as cell growth inhibition measured after 72 hrs by DAPI staining based analysis; assay type: functional
H4 = experiment: Anticancer activity against human H4 cells assessed as cell doubling measured for 72 hrs by DAPI staining based analysis; assay type: functional
Detroit 562 = experiment: Anticancer activity against human Detroit 562 cells assessed as cell doubling measured for 72 hrs by DAPI staining based analysis; assay type: functional
Y79 = experiment: Anticancer activity against human Y79 cells assessed as cell growth inhibition measured after 72 hrs by DAPI staining based analysis; assay type: functional
SW1088 = experiment: Anticancer activity against human SW1088 cells assessed as cell growth inhibition measured after 72 hrs by DAPI staining based analysis; assay type: functional
[1] = Anticancer activity against human SW579 cells assessed as cell doubling measured for 72 hrs by DAPI staining based analysis; assay type: functional
Caov-3 cell line = experiment: Anticancer activity against human Caov-3 cells assessed as cell growth inhibition measured after 72 hrs by DAPI staining based analysis; assay type: functional
Outline: (§1)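 Cells seeded, DAPI-stained DNA content of fixed cells read by imaging 24 h after seeding (T0), and again after a further 72 h exposure to a range of drug concentrations (T72). T72 values were normalized to T0. Curve fits gave the concentration producing 50% growth inhibition relative to T0 and Ymax (GI50).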

NCI-H526 = experiment: Anticancer activity against human NCI-H526 cells assessed as cell doubling measured for 72 hrs by DAPI staining based analysis; assay type: functional
NCI-H187 = experiment: Anticancer activity against human NCI-H187 cells assessed as cell growth inhibition measured after 72 hrs by DAPI staining based analysis; assay type: functional
BPH-1 = experiment: Anticancer activity against human BPH-1 cells assessed as cell growth inhibition measured after 72 hrs by DAPI staining based analysis; assay type: functional
Outline: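 Cells were seeded, and DNA content at 24 h after seeding (T0) was read by imaging of fixed, DAPI-stained cells. Cells were then exposed to a range of drug concentrations for a further 72 h (T72) and DNA content was read again. T72 values were normalized to T0, and GI50 was taken from curve fits as the concentration giving 50% growth inhibition relative to T0 and Ymax.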

A2780 = experiment: Anticancer activity against human A2780 cells assessed as cell growth inhibition measured after 72 hrs by DAPI staining based analysis; assay type: functional
Outline: (§2)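 Cells were seeded and, after 24 h, DNA content was read as T0. Cells were then exposed to varying drug concentrations for a further 72 h (T72). Fixed cells were DAPI-stained and DNA content measured by automated imaging. T72 values were normalized to T0. GI50 is the concentration giving 50% growth inhibition between T0 and Ymax, obtained by curve fitting.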

[2] = Anticancer activity against human TE 381.T cells assessed as cell growth inhibition measured after 72 hrs by DAPI staining based analysis; assay type: functional
[3] = Anticancer activity against human KPL-1 cells assessed as cell growth inhibition measured after 72 hrs by DAPI staining based analysis; assay type: functional
MDA-MB-231 = experiment: Anticancer activity against human MDA-MB-231 cells assessed as cell doubling measured for 72 hrs by DAPI staining based analysis; assay type: functional
Malme-3M = experiment: Anticancer activity against human Malme-3M cells assessed as cell doubling measured for 72 hrs by DAPI staining based analysis; assay type: functional
BT-20 = experiment: Anticancer activity against human BT-20 cells assessed as cell doubling measured for 72 hrs by DAPI staining based analysis; assay type: functional
NCI-H295R = experiment: Anticancer activity against human NCI-H295R cells assessed as cell growth inhibition measured after 72 hrs by DAPI staining based analysis; assay type: functional
MC-CAR = experiment: Anticancer activity against human MC-CAR cells assessed as cell doubling measured for 72 hrs by DAPI staining based analysis; assay type: functional
SK-OV-3 = experiment: Anticancer activity against human SK-OV-3 cells assessed as cell growth inhibition measured after 72 hrs by DAPI staining based analysis; assay type: functional
NCI-H716 = experiment: Anticancer activity against human NCI-H716 cells assessed as cell growth inhibition measured after 72 hrs by DAPI staining based analysis; assay type: functional
A-375 = experiment: Anticancer activity against human A-375 cells assessed as cell doubling measured for 72 hrs by DAPI staining based analysis; assay type: functional
HEC-1B cell line = experiment: Anticancer activity against human HEC-1B cells assessed as cell doubling measured for 72 hrs by DAPI staining based analysis; assay type: functional
SK-LMS-1 = experiment: Anticancer activity against human SK-LMS-1 cells assessed as cell doubling measured for 72 hrs by DAPI staining based analysis; assay type: functional
DLD-1 = experiment: Anticancer activity against human DLD-1 cells assessed as cell doubling measured for 72 hrs by DAPI staining based analysis; assay type: functional
BFTC-905 = experiment: Anticancer activity against human BFTC-905 cells assessed as cell growth inhibition measured after 72 hrs by DAPI staining based analysis; assay type: functional; outline: as §2
[4] = target: Centromere-associated protein E (Homo sapiens, UniProt Q02224, I182L/K184T); experiment: Binding affinity to human CENP-E I182L/K184T mutant assessed as inhibition constant
RPMI-6666 = experiment: Anticancer activity against human RPMI-6666 cells assessed as cell doubling measured for 72 hrs by DAPI staining based analysis; assay type: functional
SCC-9 = experiment: Anticancer activity against human SCC-9 cells assessed as cell doubling measured for 72 hrs by DAPI staining based analysis; assay type: functional
[5] = Anticancer activity against human MJ cells assessed as cell doubling measured for 72 hrs by DAPI staining based analysis; assay type: functional
M14 = experiment: Anticancer activity against human M14 cells assessed as cell growth inhibition measured after 72 hrs by DAPI staining based analysis; assay type: functional
G-402 = experiment: Anticancer activity against human G-402 cells assessed as cell doubling measured for 72 hrs by DAPI staining based analysis; assay type: functional
BHT-101 = experiment: Anticancer activity against human BHT-101 cells assessed as cell doubling measured for 72 hrs by DAPI staining based analysis; assay type: functional
SCC-15 = experiment: Anticancer activity against human SCC-15 cells assessed as cell doubling measured for 72 hrs by DAPI staining based analysis; assay type: functional
COLO 320DM = experiment: Anticancer activity against human COLO 320DM cells assessed as cell doubling measured for 72 hrs by DAPI staining based analysis; assay type: functional
[6] = Anticancer activity against human KPL-1 cells assessed as cell doubling measured for 72 hrs by DAPI staining based analysis; assay type: functional
MV4-11 = experiment: Anticancer activity against human MV4-11 cells assessed as cell doubling measured for 72 hrs by DAPI staining based analysis; assay type: functional
DU-145 = experiment: Anticancer activity against human DU-145 cells assessed as cell growth inhibition measured after 72 hrs by DAPI staining based analysis; assay type: functional; outline: as §1
NCI-H146 = experiment: Anticancer activity against human NCI-H146 cells assessed as cell growth inhibition measured after 72 hrs by DAPI staining based analysis; assay type: functional
SiHa = experiment: Anticancer activity against human SiHa cells assessed as cell growth inhibition measured after 72 hrs by DAPI staining based analysis; assay type: functional
SR = experiment: Anticancer activity against human SR cells assessed as cell growth inhibition measured after 72 hrs by DAPI staining based analysis; assay type: functional
CGTH-W-1 = experiment: Anticancer activity against human CGTH-W-1 cells assessed as cell doubling measured for 72 hrs by DAPI staining based analysis; assay type: functional

Chain of Centromere-associated protein E (Q02224 whole entry I182L/K184T): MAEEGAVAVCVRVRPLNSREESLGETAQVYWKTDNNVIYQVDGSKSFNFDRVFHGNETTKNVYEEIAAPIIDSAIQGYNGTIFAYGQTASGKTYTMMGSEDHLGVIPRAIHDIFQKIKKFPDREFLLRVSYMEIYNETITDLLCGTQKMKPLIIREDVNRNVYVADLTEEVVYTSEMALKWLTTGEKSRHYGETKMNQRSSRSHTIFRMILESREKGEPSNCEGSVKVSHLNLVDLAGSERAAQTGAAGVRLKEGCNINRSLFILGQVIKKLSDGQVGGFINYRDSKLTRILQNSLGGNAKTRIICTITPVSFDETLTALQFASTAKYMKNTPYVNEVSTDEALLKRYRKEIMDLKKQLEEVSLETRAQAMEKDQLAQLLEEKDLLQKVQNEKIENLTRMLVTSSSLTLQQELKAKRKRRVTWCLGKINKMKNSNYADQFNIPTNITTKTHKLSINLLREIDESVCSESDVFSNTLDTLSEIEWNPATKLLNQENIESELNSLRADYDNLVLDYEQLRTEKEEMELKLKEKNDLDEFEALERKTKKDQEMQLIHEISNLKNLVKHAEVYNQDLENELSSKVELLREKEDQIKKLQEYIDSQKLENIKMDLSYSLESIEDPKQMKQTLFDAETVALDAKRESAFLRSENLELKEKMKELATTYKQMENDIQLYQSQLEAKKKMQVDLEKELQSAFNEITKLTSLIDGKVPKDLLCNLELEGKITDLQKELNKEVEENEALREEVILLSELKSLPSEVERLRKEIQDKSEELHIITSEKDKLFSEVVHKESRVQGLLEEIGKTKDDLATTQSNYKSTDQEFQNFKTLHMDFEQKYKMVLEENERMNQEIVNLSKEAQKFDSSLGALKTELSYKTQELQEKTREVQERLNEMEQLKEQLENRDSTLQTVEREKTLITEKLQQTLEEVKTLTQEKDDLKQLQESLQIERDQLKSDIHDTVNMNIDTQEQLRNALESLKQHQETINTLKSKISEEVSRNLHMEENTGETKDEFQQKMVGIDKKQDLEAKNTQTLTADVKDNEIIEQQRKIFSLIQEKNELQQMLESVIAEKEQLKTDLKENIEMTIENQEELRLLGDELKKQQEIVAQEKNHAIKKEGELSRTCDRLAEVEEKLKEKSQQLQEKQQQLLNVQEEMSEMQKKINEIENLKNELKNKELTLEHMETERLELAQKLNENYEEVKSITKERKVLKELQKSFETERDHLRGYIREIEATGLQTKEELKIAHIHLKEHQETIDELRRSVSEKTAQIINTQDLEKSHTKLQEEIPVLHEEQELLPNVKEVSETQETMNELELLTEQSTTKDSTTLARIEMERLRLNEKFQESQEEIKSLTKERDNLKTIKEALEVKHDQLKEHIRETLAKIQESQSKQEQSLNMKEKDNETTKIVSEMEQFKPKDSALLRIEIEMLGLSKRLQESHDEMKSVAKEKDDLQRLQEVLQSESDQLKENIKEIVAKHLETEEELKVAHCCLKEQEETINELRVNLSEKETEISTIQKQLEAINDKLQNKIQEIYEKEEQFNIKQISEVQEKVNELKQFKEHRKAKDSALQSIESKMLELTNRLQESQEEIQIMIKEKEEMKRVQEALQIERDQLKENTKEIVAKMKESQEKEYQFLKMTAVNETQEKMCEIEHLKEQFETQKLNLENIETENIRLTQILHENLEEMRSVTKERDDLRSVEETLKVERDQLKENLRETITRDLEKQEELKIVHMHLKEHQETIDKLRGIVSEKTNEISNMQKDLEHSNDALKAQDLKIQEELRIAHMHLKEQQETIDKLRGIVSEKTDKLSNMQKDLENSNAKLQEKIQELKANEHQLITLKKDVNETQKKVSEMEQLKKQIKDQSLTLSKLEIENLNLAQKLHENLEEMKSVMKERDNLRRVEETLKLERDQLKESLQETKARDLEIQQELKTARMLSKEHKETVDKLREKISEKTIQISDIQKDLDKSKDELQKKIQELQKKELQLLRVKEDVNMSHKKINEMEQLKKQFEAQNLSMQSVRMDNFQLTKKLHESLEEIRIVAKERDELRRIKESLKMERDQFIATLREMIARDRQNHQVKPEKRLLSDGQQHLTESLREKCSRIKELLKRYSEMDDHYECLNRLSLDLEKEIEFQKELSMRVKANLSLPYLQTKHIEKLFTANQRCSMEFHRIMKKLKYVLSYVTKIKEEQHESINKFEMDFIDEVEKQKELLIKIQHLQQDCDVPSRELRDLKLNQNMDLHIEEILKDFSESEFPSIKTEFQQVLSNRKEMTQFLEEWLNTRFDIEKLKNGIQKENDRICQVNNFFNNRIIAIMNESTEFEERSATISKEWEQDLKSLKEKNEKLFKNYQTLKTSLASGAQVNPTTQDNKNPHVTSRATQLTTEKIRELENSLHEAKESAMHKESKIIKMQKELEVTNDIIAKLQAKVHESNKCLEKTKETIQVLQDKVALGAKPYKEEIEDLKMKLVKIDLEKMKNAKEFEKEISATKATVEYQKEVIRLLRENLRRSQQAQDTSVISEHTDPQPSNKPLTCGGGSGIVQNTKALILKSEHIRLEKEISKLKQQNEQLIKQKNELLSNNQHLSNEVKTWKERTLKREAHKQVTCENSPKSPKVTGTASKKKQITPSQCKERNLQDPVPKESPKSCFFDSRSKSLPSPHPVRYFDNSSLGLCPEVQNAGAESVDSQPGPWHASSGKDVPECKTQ

For CC(C)Oc1ccc(C(=O)N[C@H](CNC(=O)CN(C)C)Cc2ccc(-c3cn4cccc([C@H](C)O)c4n3)cc2)cc1Cl [GSK-923295A], the GI50 (SH-4) was 0.044 µM, the Activity (H4) was 2.64 and the Activity (Detroit 562) was 2.52. It also gave a GI50 (Y79) of 0.07 µM, a GI50 (SW1088) of 0.032 µM and an Activity [1] of 1.41. For the same compound, the GI50 (Caov-3 cell line) was 0.033 µM, the Activity (NCI-H526) was 1.49 and the GI50 (NCI-H187) was 0.068 µM. The GI50 (BPH-1) was 0.052 µM, the GI50 (A2780) was 0.013 µM and the GI50 [2] was 0.027 µM. For the same compound, the GI50 [3] was 0.031 µM, the Activity (MDA-MB-231) was 2.32 and the Activity (Malme-3M) was 1.18. It also gave an Activity (BT-20) of 4.17, a GI50 (NCI-H295R) of 0.298 µM and an Activity (MC-CAR) of 2.03. It also gave a GI50 (SK-OV-3) of 0.026 µM, a GI50 (NCI-H716) of 0.174 µM and an Activity (A-375) of 3.04. For the same compound, the Activity (HEC-1B cell line) was 2.04, the Activity (SK-LMS-1) was 2.84 and the Activity (DLD-1) was 4.11. It also gave a GI50 (BFTC-905) of 0.03 µM, a Ki [4] of 0.018 µM and an Activity (RPMI-6666) of 1.99. For the same compound, the Activity (SCC-9) was 1.95, the Activity [5] was 3.39 and the GI50 (M14) was 0.027 µM. It also gave an Activity (G-402) of 1.76, an Activity (BHT-101) of 2.09 and an Activity (SCC-15) of 2.38. It also gave an Activity (COLO 320DM) of 3.85, an Activity [6] of 2.47 and an Activity (MV4-11) of 1.79. The GI50 (DU-145) was 0.023 µM, the GI50 (NCI-H146) was 5.23 µM and the GI50 (SiHa) was 0.029 µM. The GI50 (SR) was 0.029 µM and the Activity (CGTH-W-1) was 3.66.
